{"data": "Experimental data of several laboratories", "target": "Serine/threonine-protein kinase N1 (PKN1, Homo sapiens, UniProt Q16512)", "note": "Each line is one published result; the experiments were not run side by side."}
{"SMILES": "CC1=C(C#N)C(c2ccc3c(c2)c(NC(=O)c2ccccc2C)nn3C)C(C#N)=C(C)N1", "assay": "cell-free assay, competition with immobilised ligand", "conditions": "1 µM", "remaining binding [%]": 78}
{"SMILES": "O=C(NCCCN1CCOCC1)c1ccc(Nc2nccc(-c3cc4ccccc4s3)n2)cc1", "assay": "binding, competition with immobilised ligand", "conditions": "1 µM", "remaining binding [%]": 37}
{"SMILES": "O=C(NS(=O)(=O)c1ccc(NCC2CCOCC2)c([N+](=O)[O-])c1)c1ccc(N2CCN(Cc3ccc(C(F)(F)F)cc3-c3ccc(Cl)cc3)CC2)cc1Oc1cnc2[nH]ccc2c1", "assay": "cell-free assay, competition with immobilised ligand", "conditions": "1 µM", "remaining binding [%]": 100}
{"SMILES": "c1cnn2ncc(-c3ccnc(N4CCC45COC5)n3)c2c1", "assay": "binding", "conditions": "1 µM", "remaining binding [%]": 87}
{"SMILES": "O=C(Nc1c[nH]nc1C(=O)NC1CCNCC1)c1cc(F)cc(F)c1", "assay": "binding, competition with immobilised ligand", "conditions": "1 µM", "remaining binding [%]": 100}
{"SMILES": "O=C(c1ccc(Nc2ncc(Cl)c(-c3ccc(Cl)s3)n2)cc1)N1CCC(N2CCCC2)CC1", "assay": "binding, competition with immobilised ligand", "conditions": "1 µM", "remaining binding [%]": 25}
{"SMILES": "CN(C)c1nccc(-c2cnn3ncccc23)n1", "assay": "binding", "conditions": "1 µM", "remaining binding [%]": 98}
{"SMILES": "COc1ccc2c(c1)O[C@@H](c1ccc(OC)c(OC)c1)C[C@H]2NC(=O)C1(c2ccc3c(c2)OC(F)(F)O3)CC1", "assay": "cell-free assay, competition with immobilised ligand", "conditions": "1 µM", "remaining binding [%]": 96}
{"SMILES": "COc1cnc(Nc2cccc(S(N)(=O)=O)c2)nc1N1CCN(c2ccccc2)CC1", "assay": "binding, competition with immobilised ligand", "conditions": "1 µM", "remaining binding [%]": 82}
{"SMILES": "Cc1cc(C)c(-n2ccn3nc(-c4cccnc4)cc23)cc1NC(=O)c1cc(C#N)cc(S(F)(F)(F)(F)F)c1", "assay": "cell-free assay, competition with immobilised ligand", "conditions": "0.1 µM", "remaining binding [%]": 96.7}
{"SMILES": "c1cncc(-c2cccc(Nc3nccc(NC4CCCCC4)n3)c2)c1", "assay": "binding, competition with immobilised ligand", "conditions": "10 µM", "remaining binding [%]": 64}
{"SMILES": "FC(F)(F)Oc1cccc(-c2cnc3ccc(-c4ccncc4)nn23)c1", "assay": "cell-free assay, competition with immobilised ligand", "conditions": "5 µM", "remaining binding [%]": 67}
{"SMILES": "CC1CCCN1c1nccc(-c2cnn3ncccc23)n1 (stereo not shown)", "assay": "binding", "conditions": "1 µM", "remaining binding [%]": 100}
{"SMILES": "O=C(Nc1cnc(Oc2ccc(F)cc2)nc1)N1CCc2ncccc2[C@@H]1c1ccc(F)cc1", "assay": "cell-free assay, competition with immobilised ligand", "conditions": "1 µM", "remaining binding [%]": 95}
{"SMILES": "CN(c1nccc(-c2cnn3ncccc23)n1)C1CC1", "assay": "binding", "conditions": "1 µM", "remaining binding [%]": 100}
{"SMILES": "C[C@@H](c1ccc(-n2cnc3c(N)ncnc32)cc1)N1CCc2nn(C)c(Cc3ccccc3)c2C1=O", "assay": "binding, competition with immobilised ligand", "conditions": "0.1 µM", "remaining binding [%]": 98}
{"SMILES": "CN(C)c1nccc(-c2cnc3ncccn23)n1", "assay": "binding", "conditions": "1 µM", "remaining binding [%]": 100}
{"SMILES": "Cc1cnc(Nc2ccc(C(=O)N3CCC(N4CCCC4)CC3)cc2)nc1-c1cc2ccccc2s1", "assay": "binding, competition with immobilised ligand", "conditions": "1 µM", "remaining binding [%]": 1.2}
{"SMILES": "N[C@@H]1CCN(c2nccc(-c3cnn4ncccc34)n2)C1", "assay": "binding", "conditions": "1 µM", "remaining binding [%]": 93}
{"SMILES": "C=CC(=O)N1CCC(C(=O)NCC(=O)N2CCN(c3nc(-c4cnc(N)nc4C(F)F)nc(N4CCOCC4)n3)CC2)CC1", "assay": "binding, competition with immobilised ligand", "conditions": "1 µM", "remaining binding [%]": 83}
{"SMILES": "COc1ccnn2ncc(-c3ccnc(N(C)C)n3)c12", "assay": "binding", "conditions": "1 µM", "remaining binding [%]": 74}
{"SMILES": "CNC(=O)Nc1ccc2c(c1)[C@@]1(CC2)OC(=O)N(CC(=O)N(Cc2ccc(F)cc2)[C@@H](C)C(F)(F)F)C1=O", "assay": "cell-free assay, competition with immobilised ligand", "conditions": "1 µM", "remaining binding [%]": 98}
